ChEMBL document CHEMBL4007452, “Discovery of an Orally Selective Inhibitor of Signal Transducer and Activator of Transcription 3 Using Advanced Multiple Ligand Simultaneous Docking” (J Med Chem, 2017)
The source made the active and inactive calls. No cut-off for these calls is given here.

Experiments:
Mus musculus [1] = assay: Toxicity in BALB/c nude mouse xenografted with human MDA-MB-231 cells assessed as spleen damage at 2.5 to 10 mg/kg, po qd administered for 32 days by H&E staining based light microscopy; type: organism-based; details: in vivo, 768 h
Outline: (§1)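 6-week-old female athymic SPF BALB/c nude mice received 5 x 10^6 MDA-MB-231 cells s.c. in the flank. Oral treatment began once tumors reached about 100 mm3, with 8 mice per group and a saline vehicle control. […] Treatment lasted 32 days. Heart, liver, spleen, lung and kidney were fixed 48 h in 10% neutral-buffered formaldehyde, paraffin-embedded, cut at 5 µm, H&E-stained and examined by light microscopy.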

Rattus norvegicus [2] = assay: AUMC (0 to infinity) in Sprague-Dawley rat plasma at 10 mg/kg, po measured after 24 hrs by UPLC analysis; type: ADME, organism-based; details: in vivo
Outline: (§2)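 Rat plasma sampled from 2 min to 24 h after a single i.v. (1 mg/kg) or p.o. (10 mg/kg) dose. Parameters were derived from the concentration-time profiles. The bioanalytical method was validated to FDA guidelines for selectivity, linearity, LLOQ, accuracy, precision, recovery, matrix effect and stability.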

CCRF S-180 = assay: Antiproliferative activity against mouse S180 cells after 24 hrs by MTT assay; details: CCRF S-180, 24 h
[3] = Cmax in Sprague-Dawley rat plasma at 1 mg/kg, iv measured after 24 hrs by UPLC analysis; type: ADME, organism-based; parameters: dose 1 mg/kg, route intravenous; outline: as §2
MDA-MB-231 [4] = assay: Antiproliferative activity against human MDA-MB-231 cells after 24 hrs by MTT assay; type: functional, cell-based; details: MDA-MB-231, 24 h
Outline: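 Cells were seeded at 3000 per well and incubated 24 h at 37 °C. Compounds were added in triplicate with 10% FBS: 0.1-10 or 0.1-20 µM for cancer lines, 3.125-400 µM for MCF-10A. Viability was read by MTT absorbance at 595 nm, with IC50 fitted from the curves. DMSO stocks were 20 mM.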

[5] = MRT (0 to t) in Sprague-Dawley rat plasma at 10 mg/kg, po measured after 24 hrs by UPLC analysis; type: ADME, organism-based; outline: as §2
Rattus norvegicus [6] = assay: Apparent volume of distribution in Sprague-Dawley rat plasma at 10 mg/kg, po measured after 24 hrs by UPLC analysis; type: ADME, organism-based; details: in vivo; outline: as §2
[7] = target: T1, Signal transducer and activator of transcription 1-alpha/beta (Homo sapiens) (UniProt P42224); assay: Inhibition of STAT1 in human MDA-MB-231 cells assessed as reduction in STAT1 phosphorylation at Y701 site at 2.5 to 10 uM after 12 hrs by immunoblot analysis; type: cell-based
T1 sequence (whole entry): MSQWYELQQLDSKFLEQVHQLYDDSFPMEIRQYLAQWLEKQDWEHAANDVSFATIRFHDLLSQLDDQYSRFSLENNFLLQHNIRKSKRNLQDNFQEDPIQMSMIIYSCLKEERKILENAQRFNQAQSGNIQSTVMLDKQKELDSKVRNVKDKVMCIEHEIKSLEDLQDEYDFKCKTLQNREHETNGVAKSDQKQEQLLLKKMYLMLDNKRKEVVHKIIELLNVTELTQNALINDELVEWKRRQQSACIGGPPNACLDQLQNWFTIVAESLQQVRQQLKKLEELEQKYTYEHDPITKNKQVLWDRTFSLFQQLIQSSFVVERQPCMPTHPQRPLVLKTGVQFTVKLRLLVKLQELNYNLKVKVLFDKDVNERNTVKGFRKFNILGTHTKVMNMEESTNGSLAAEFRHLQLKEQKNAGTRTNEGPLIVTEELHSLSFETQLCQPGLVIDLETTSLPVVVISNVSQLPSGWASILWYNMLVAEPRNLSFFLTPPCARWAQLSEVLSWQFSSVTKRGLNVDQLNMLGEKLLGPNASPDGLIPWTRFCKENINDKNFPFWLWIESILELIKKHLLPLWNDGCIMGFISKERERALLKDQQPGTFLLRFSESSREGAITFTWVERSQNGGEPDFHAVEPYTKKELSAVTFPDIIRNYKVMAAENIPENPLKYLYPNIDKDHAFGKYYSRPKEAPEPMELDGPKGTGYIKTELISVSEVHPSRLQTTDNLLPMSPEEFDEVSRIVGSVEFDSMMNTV

Mus musculus [8] = assay: Acute toxicity in ICR mouse assessed as mortality at 200 to 1000 mg/kg, ip measured up to 2 weeks post-treatment; type: organism-based; details: in vivo, 336 h
Outline: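 ICR mice of both sexes, 7 weeks old, randomized into groups of 10. Each received a single intraperitoneal dose at 200, 400, 600, 800 or 1000 mg/kg.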

MDA-MB-231 [9] = assay: Anticancer activity against human MDA-MB-231 cells xenografted in BALB/c nude mouse assessed as reduction in tumor volume at 2.5 mg/kg, po qd administered for 32 days; type: functional; parameters: scale not given: the % may be the effect or the level left
Outline: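 Female athymic BALB/c nude mice, 6 weeks old, bearing s.c. flank MDA-MB-231 xenografts (5 x 10^6 cells). Dosing began at about 100 mm3 tumor volume; 8 mice per group, one tumor each. Drug was given orally in saline, with a saline vehicle control, for 32 days. Caliper L and W measured every other day; volume = 0.5236×L×W².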

[10] = Terminal half life in Sprague-Dawley rat plasma at 10 mg/kg, po measured after 24 hrs by UPLC analysis; type: ADME, organism-based; details: read-out: beta t1/2 (converted)
Outline: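 Rats dosed i.v. or p.o. Plasma concentrations followed from 2 min to 24 h after dosing. The bioanalytical method was validated to FDA guidelines for selectivity, linearity, LLOQ, accuracy, precision, recovery, matrix effect and stability.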

Mus musculus [11] = assay: Toxicity in BALB/c nude mouse xenografted with human MDA-MB-231 cells assessed as liver damage at 2.5 to 10 mg/kg, po qd administered for 32 days by H&E staining based light microscopy; type: organism-based; details: in vivo, 768 h; outline: as §1
Rattus norvegicus [12] = assay: AUMC (0 to infinity) in Sprague-Dawley rat plasma at 1 mg/kg, iv measured after 24 hrs by UPLC analysis; type: ADME, organism-based; details: in vivo; outline: as §2
[13] = target: Epidermal growth factor receptor (Homo sapiens) (UniProt P00533); assay: Inhibition of EGFR in human UW426 cells assessed as reduction in p-Akt level at 1 to 2.5 uM after 24 hrs by immunoblot analysis; type: cell-based
Epidermal growth factor receptor (Homo sapiens), sequence (P00533 whole entry): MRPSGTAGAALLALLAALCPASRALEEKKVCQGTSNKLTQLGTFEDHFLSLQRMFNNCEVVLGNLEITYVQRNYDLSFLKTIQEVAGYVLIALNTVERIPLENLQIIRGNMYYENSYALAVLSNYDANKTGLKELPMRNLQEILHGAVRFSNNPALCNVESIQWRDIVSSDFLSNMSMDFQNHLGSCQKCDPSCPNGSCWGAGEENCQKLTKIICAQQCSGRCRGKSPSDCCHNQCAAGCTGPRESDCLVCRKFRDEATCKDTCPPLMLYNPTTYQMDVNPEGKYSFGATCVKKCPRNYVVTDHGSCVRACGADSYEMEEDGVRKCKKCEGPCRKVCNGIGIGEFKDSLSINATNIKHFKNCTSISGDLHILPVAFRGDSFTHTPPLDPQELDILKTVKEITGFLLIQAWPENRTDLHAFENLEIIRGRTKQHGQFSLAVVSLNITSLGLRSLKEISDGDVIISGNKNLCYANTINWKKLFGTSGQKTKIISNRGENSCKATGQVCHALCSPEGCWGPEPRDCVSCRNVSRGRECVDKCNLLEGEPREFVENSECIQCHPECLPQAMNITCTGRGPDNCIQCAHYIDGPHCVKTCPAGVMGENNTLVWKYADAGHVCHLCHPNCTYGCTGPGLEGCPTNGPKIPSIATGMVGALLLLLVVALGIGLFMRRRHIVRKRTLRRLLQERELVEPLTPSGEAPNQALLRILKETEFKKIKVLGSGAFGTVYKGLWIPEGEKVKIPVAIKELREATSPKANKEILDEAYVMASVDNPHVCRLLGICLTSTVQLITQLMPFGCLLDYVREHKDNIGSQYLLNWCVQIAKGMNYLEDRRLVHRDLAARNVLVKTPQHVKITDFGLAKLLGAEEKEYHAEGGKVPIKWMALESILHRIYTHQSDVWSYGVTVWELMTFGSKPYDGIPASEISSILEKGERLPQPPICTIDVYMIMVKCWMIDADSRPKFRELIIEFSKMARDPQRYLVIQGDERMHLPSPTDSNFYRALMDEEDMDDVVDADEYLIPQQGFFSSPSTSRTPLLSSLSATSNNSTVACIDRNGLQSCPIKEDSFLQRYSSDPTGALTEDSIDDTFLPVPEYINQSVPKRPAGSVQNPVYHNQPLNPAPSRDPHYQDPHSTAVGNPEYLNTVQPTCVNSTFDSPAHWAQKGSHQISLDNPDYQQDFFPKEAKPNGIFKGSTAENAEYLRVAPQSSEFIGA
Outline: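 UW426 cells at 60–80% confluence were treated 24 h at 1-2.5 µM with 10% FBS, against a DMSO control, then immunoblotted.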

Mus musculus [14] = assay: Toxicity in BALB/c nude mouse xenografted with […] S180 cells assessed as body weight loss at 5 mg/kg, po after 21 days relative to vehicle control; type: organism-based; details: in vivo, 504 h
[15] = target: T1, Signal transducer and activator of transcription 1-alpha/beta (Homo sapiens); assay: Inhibition of STAT1 dimerization in human MDA-MB-231 cells assessed as inhibition of STAT1-STAT1 DNA binding activity at 5 uM after 24 hrs by EMSA; type: cell-based
Outline: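 MDA-MB-231 cells were treated at 5 µM for 0-24 h before nuclear extract preparation. Extracts were incubated with biotin-labeled probe for 30 min at room temperature, then analysed by EMSA.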

## NS(=O)(=O)c1cccc2c1C(=O)C=C(Nc1ccccc1N1CCNCC1)C2=O
Mus musculus [1]
  Activity: Non-Toxic
Rattus norvegicus [2]
  AUMC: 2002.1 hr2.ng/ml
CCRF S-180
  IC50: 420 nM
[3]
  Cmax: 359 ng/mL
MDA-MB-231 [4]
  IC50: 700 nM
[5]
  MRT last at 24 h: 1.87 h
Rattus norvegicus [6]
  Vz: 32.0925 L/kg
[7]
  inhibition: inactive
Mus musculus [8]
  Activity: Non-Toxic
MDA-MB-231 [9]
  Activity: 53%
[10]
  half-life: 1.98 h
Mus musculus [11]
  Activity: Non-Toxic
Rattus norvegicus [12]
  AUMC: 149 hr2.ng/ml
[13]
  inhibition: inactive
Mus musculus [14]
  Activity: 1.68%
[15]
  inhibition: Active
